Source: PubChem
SENP6 block = inhibitors of human SENP6 protease. Q9GZR1. Recombinant SENP6 catalytic domain, aminoluciferin luminescence. inhibition, % at 10 µM. hit rate 1.8% among 330,000;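 active = inhibition above about 50% at the single tested dose, limit read from the data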;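 also: plate controls were DMSO wells with enzyme for no effect and DMSO wells lacking enzyme for full effect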
SENP7 block = inhibitors of human SENP7 protease | recombinant SENP7, Z-RLRGG-aminoluciferin luminescence, 40 min | inhibition, % at 5 µM | hit rate 1.5% among 330,000 | AID 434973;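 active = inhibition above about 50% at the single test dose, limit read from the data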;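 also: plate controls were DMSO with enzyme for no effect and no enzyme buffer wells for full effect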
SENP8 block-1 = SENP8 protease inhibition | Q96LD8 | purified SENP8, Z-RLRGG-aminoluciferin cleavage, luminescence | inhibition, % at 10 µM | hit rate 1.2% among 330,000; in the data active = inhibition above about 50%
Target sequence (Q96LD8 whole entry, looked up): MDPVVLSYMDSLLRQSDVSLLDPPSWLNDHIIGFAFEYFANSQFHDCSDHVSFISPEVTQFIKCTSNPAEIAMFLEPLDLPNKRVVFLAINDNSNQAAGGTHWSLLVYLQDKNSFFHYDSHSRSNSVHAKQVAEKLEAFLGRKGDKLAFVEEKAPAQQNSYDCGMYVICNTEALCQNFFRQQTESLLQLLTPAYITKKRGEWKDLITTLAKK
Apaf-1 inh = human Apaf-1 inhibition. reconstituted apoptosome caspase-3 activity, DEVD-Rh110 fluorescence. inhibition, % at 20 µM. hit rate 0.71% among 330,000. AID 489030; active = inhibition of at least 40% at 20 µM;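 also: plate controls were DMSO wells for no effect and DEVD-CHO caspase inhibitor wells for full effect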
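Material: reconstituted apoptosome with Apaf-1, cytochrome c, caspase-9, procaspase-3, dATP. Technique: Rh110 fluorescence intensity. Buffer or medium: pH 7.5 Hepes buffer with CHAPS, BSA, DTT. Times: 30 min plus 50 min, RT.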
UBC13 inh = human UBC13 polyubiquitination inhibition; hit rate 0.47% among 330,000; P61088; inhibition, % at 20 µM; UBC13 polyubiquitin chain formation, TR-FRET; in the data active = inhibition above about 45%, passing the limit was not always enough; inconclusive = no clear call, values can overlap the other calls
Target sequence (P61088 whole entry, looked up): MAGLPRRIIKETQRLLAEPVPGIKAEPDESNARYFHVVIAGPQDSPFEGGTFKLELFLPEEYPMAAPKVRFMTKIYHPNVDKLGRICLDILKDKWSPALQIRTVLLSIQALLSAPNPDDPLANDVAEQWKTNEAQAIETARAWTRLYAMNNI
SENP8 block-2 = SENP8 (human) protease inhibition. Q96LD8. recombinant SENP8, Nedd8 substrate fluorescence. inhibition, % at 20 µM. hit rate 0.64% among 360,000; in the data active = inhibition mostly above about 40%, no sharp cut-off; inactive = mostly below about 27%
Casp3 counter = counter-screen for UBC13 inhibitors: human caspase-3 inhibition; shares compounds with UBC13 inh; Recombinant caspase-3, Caspase-Glo 3/7 luminescence, 60 min; inhibition, % at 20 µM; hit rate 4% among 1,400; AID 488856;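 active = mean inhibition across replicates above about 26%, limit read from the data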;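 also: plate controls were DMSO with caspase-3 for no effect and DMSO wells lacking enzyme for full effect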
UBC13 confirm = confirmation of human UBC13 polyubiquitin inhibitors; UBC13 polyubiquitination, TR-FRET, biochemical; hit rate 68% among 1,400; inhibition, % at 10 µM; shares compounds with UBC13 inh; AID 488859; in the data active = inhibition above about 45%; inconclusive = no clear call, values can overlap the other calls
Active calls of the source: *; ? = inconclusive; . = not tested or not shown. A selection: hits, their analogues and other compounds. The true share with any hit is near 3%.

SMILES	SENP6 block	SENP7 block	SENP8 block-1	Apaf-1 inh	UBC13 inh	SENP8 block-2	Casp3 counter	UBC13 confirm
CCCS(=O)(=O)NC(=O)C1(C)CCN(C(=O)c2oc3ccccc3c2C)C1 (centres undefined)	.	.	.	.	.	18.5	.	.
COc1cc2nc(NCCCN3CCN(C)CC3)n3nc(-c4ccccc4)nc3c2cc1OC	-3.6	5.1	0.8	30.2	65.5*	-301.5	4.8	74.5*
Cc1cc(C)c(S(=O)(=O)C(C)C)c(=O)[nH]1	-6.1	-3.7	4.2	-0.2	-0.8	-4.9	.	.
CCCCc1cc(=O)oc2cc(OCc3nn[nH]n3)ccc12	-0.7	-3.6	1.8	-2.8	6.2	-166.4	.	.
Cc1ccccc1OCc1n[nH]c(=S)n1-c1ccccc1	5.2	-2.6	-3.3	1.9	9.6	5.4	.	.
C#CCOCCOCCOCCNc1nc(N2CCN(C(=O)Cn3cc(CC(C)O)nn3)CC2)nc(N2CCN(C(=O)[C@H](CCCCN)n3cc(CCCC)nn3)CC2)n1 (some centres undefined)	.	.	.	.	.	19.8	.	.
CCCN(CCC)CCNC(=O)c1cc2c(=O)n(CC)c3ccccc3c2s1	-1.7	-1.9	-4.5	-21.9	73.0*	-444.0	-3.2	74.0*
CCc1noc(C)c1C(=O)N1CCCSC1=Nc1ccccc1C(C)C	-8.4	-6.8	-6.7	11.3	-0.7	13.8	.	.
Cn1c(=O)c2c(ncn2Cc2ccc(Cl)c(Cl)c2)n(C)c1=O	1.9	-7.5	-9.3	2.8	85.2*	9.9	-1.9	88.0*
COc1ccc(CCNC(=O)COC(=O)C2=NNC(=O)CC2)cc1	.	.	.	.	.	8.5	.	.
CCC[C@H](CN[C@@H](CNC)[C@H](C)CC)NCCc1cc(C(F)(F)F)cc(C(F)(F)F)c1	-21.6	7.3	-1.7	11.9	85.5*	16.3	5.1	73.1*
CC1CCCC(C)N1CCCNC(=O)C1CCCN(c2ncnc3c2nc2n3CCCCC2)C1 (centres undefined)	-15.4	-14.3	-10.2	9.5	55.5*	8.2	2.2	87.5*
c1ccc(CCCCN2C(Nc3ccccc3)=NC[C@@H]2Cc2ccccc2)cc1	10.1	0.4	-3.6	31.1	48.8*	13.6	-4.3	16.8
O=C(Nc1ccc(C2=NCCN2)cc1)c1ccc(C(=O)Nc2ccc(C3=NCCN3)cc2)c(Cl)c1	-14.0	-6.5	4.6	-21.8	103.9*	3.9	-0.4	117.9*
CN1CCC(N(C)C(=O)/C=C/c2cn(-c3ccccc3)nc2-c2cccs2)CC1	-9.6	-7.3	1.3	38.4	45.7*	-420.1	-0.4	44.0
Cc1ccc(-c2cc(-c3ccc(C)cc3O)[nH]n2)cc1	45.3	12.8	12.3	10.8	9.6	18.8	.	.
Cc1cc(Oc2ccc(-c3nnc(-c4ccccc4)o3)cc2[N+](=O)[O-])ccc1Cl	-4.4	-2.2	-3.8	-0.1	-5.2	21.2	.	.
Cc1ccccc1N=Cc1cc2c(cc1[N+](=O)[O-])OCO2	24.5	-0.6	-0.1	8.2	-15.4	-133.7	.	.
Cc1cc(=O)oc2cc(OCC(=O)NCCc3c[nH]c4ccc(F)cc34)ccc12	-16.8	-4.6	10.5	-13.3	7.8	-34.5	.	.
O=C(NC(=S)NNC(=O)c1ccccc1O)c1ccc(F)cc1	15.7	25.3	-1.2	-6.5	-14.4	14.3	.	.
O=C(Nc1ccc(Br)cc1)c1cnc[nH]1	-14.2	-9.3	-9.2	7.3	3.1	2.2	.	.
CCCCOc1ccc(Cl)cc1Nc1nc(NCCO)nc(N2CCCC2)n1	6.6	-8.0	-0.6	30.5	59.5*	7.4	-3.5	19.3
CC(C(=O)O/N=C(\N)c1cccnc1)c1ccc([N+](=O)[O-])cc1 (centres undefined)	-9.7	13.9	2.7	0.6	-2.3	12.1	.	.
NC(=S)N=Nc1c(O)[nH]c2ccccc12	4.1	-1.4	1.5	-11.4	62.8*	17.1	1.6	79.8*
NC(=O)c1cc([N+](=O)[O-])ccc1NCc1cccc2ccccc12	-7.3	-8.2	2.5	9.8	7.0	14.7	.	.
